Laboratory results reported in the RNAGym collection of RNA variant scans (doi:10.1126/science.aae0568).
This sample holds only a part of the variants without activity.

B1: tRNA (parent)
chain: GUUCCGUUGGCGUAAUGGUAACGCGUCUCCCUCCUAAGGAGAAGACUGCGGGUUCGAGUCCCGUACGGAACG

Variants of: B1
Test: yeast fitness relative to wild type (ratio to wild type); higher = fitter; tRNA-Arg(CCU), competitive growth, 37 C, YPD
In short: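 Variants of the tRNA-Arg(CCU) gene were chemically synthesised with a 3% per-site mutation rate across 69 sites and placed at the native genomic locus in Saccharomyces cerevisiae. Six parallel replicates of the pooled strains were competed in YPD at 37°C for 24 hours, and gene amplicons from the start and end populations were read by 100-nucleotide paired-end sequencing. Darwinian fitness relative to wild type was derived from changes in genotype frequencies. Genotypes required ≥ 100 starting reads, and estimates < 0.5 were set to 0.5.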

Variant | yeast fitness
A15G G17A C30A U47C | ≤ 0.5
A15G G17A C33U G39C | 0.54
A15G G39C A40C | 0.622
A15G C31U U35C | 0.609
A15G G56C C66G | ≤ 0.5
A15G C30G G68A | ≤ 0.5
A15G C31U U47G G58C C62U | ≤ 0.5
A15G C34U G44C G50C C62U | ≤ 0.5
A15G U16C | 0.927
A15G U16A | 0.919
A15G G48C G51A | ≤ 0.5
A15G U16C C34U G44C C61U | ≤ 0.5
A15G G25C G48A G56A | 0.79
A15G G41C G51C | ≤ 0.5
A15G G63C A65G | 0.543
A15G G41C | 0.827
A15G U26C G44A G50C A70G | ≤ 0.5
A15G C30U A70C | 0.615
A15G C30G C62G | ≤ 0.5
A15G G25A G38A | ≤ 0.5
A15G C33G G51A | 0.665
A15G U19C A21G | 0.656
A15G G25A C60U G68C | 0.561
A15G G38C | 0.669

Variant | yeast fitness
A15G G38A | 0.866
A15G G18A A45C | 0.57
A15G U16A G38C C62G G68A | ≤ 0.5
A15G U26C U32A C34U G38C G51A A57C C66U | ≤ 0.5
A15G G39A A69U | 0.774
A15G G68C | 0.648
A15G G68U | 0.782
A15G C31A | 0.623
A15G C31G A40U | 0.586
A15G G38C C66U | ≤ 0.5
A15G G23A G25A G38A | 0.746
A15G G25C G48C | 0.576
A15G G44C | 0.785
A15G G52C A70U | ≤ 0.5
A15G C46G C61G | 0.567
A15G C34A | 0.811
A15G C46G | 0.897
A15G G17A U26C C61U G67A | ≤ 0.5
A15G G52A | 0.772
A15G G52C | 0.568
A15G G52U | 0.73
A15G G38C C60G | ≤ 0.5
A15G G41A U53G | ≤ 0.5
A15G G23U C24G A45G | 0.554

Variant | yeast fitness
A15G G23C A45G G52A G63A | ≤ 0.5
A15G C60A | 0.687
A15G C60G | 0.668
A15G C30G A40U A42C C49G | ≤ 0.5
A15G G50A G56A | 0.552
A15G C34U C49A | 0.6
A15G U16C C34U G44C | ≤ 0.5
A15G C30G A42C A43C C46G | ≤ 0.5
A15G G25A C30A G52A | 0.563
A15G C49G G56C | ≤ 0.5
A15G C31A G41C C49U | ≤ 0.5
A15G G25A C27U C49U | 0.714
A15G G17C G23A G25A C66U | ≤ 0.5
A15G G58C G68A | 0.593
A15G C30U G52A A70U | 0.581
A15G C62U A70U | 0.73
A15G G39A A70C | 0.742
A15G G51A A65U | ≤ 0.5
A15G C34U A42U U47A A57G | ≤ 0.5
A15G G23A G50A A57C A65U | 0.6
A15G G48A A65U | 0.759
A15G C30G C31A | ≤ 0.5
A15G C61U G67A | 0.549
A15G C31G U35C | 0.531

Variant | yeast fitness
A15G G56C C61U | ≤ 0.5
A15G C30U | 0.894
A15G G25A C49U A65U | 0.58
A15G G23C A45G G52A | 0.65
A15G G44C C61U | 0.607
A15G G25C G67A A70G | ≤ 0.5
A15G C31A C66G G68C | 0.563
A15G G17A A65G | ≤ 0.5
A15G C33G G50A | ≤ 0.5
A15G C55U U59C A65C | ≤ 0.5
A15G G17C C33A C46A G52A | ≤ 0.5
A15G U16A A20G U28A C30A C33A A36U A69C | ≤ 0.5
A15G U19A U28A G63A | ≤ 0.5
A15G G38C U64A G68A A69C | ≤ 0.5
A15G G44A C49U G50C A70G | ≤ 0.5
A15G C62U A69U | 0.934
A15G C30U C33A G41C C46U G48C | 0.551
A15G G17C C34U C60A | ≤ 0.5
A15G G18A G58C A69U | ≤ 0.5
A15G G23A G25A G38A A70U | ≤ 0.5
A15G C55G | 0.641
A15G C55U | 0.75
A15G U16C C29G G41A | 0.599
A15G U16A U19C C30U G52C | ≤ 0.5

Variant | yeast fitness
A15G C31A C55U | ≤ 0.5
A15G C46U A65U | 0.735
A15G U26A G41A U64A A70C | ≤ 0.5
A15G U26C | 0.802
A15G G63C A69U | 0.651
A15G G18A G38C | ≤ 0.5
A15G U19C C46G C55U | ≤ 0.5
A15G G39A C62G | 0.568
A15G C46U A70U | 0.829
A15G G18A C49U | 0.669
A15G C46U C61G | 0.581
A15G C30G U64C | ≤ 0.5
A15G G17A C29G C31U C46A | ≤ 0.5
A15G G41A C49A C66A | 0.53
A15G G39C A42C | 0.553
A15G C49A | 0.735
A15G G25A C61U A70U | ≤ 0.5
A15G G25A C61U | 0.558
A15G C31U A42U A70U | 0.602
A15G G51A | 0.668
A15G U26C G63A | ≤ 0.5
A15G G38A A40G A69U | ≤ 0.5
A15G G41C A45G | ≤ 0.5
A15G G48C A57U | 0.511

Variant | yeast fitness
A15G G41C C49G C55U C61A | 0.638
A15G G48A A70C | 0.748
A15G G39C C62U G63C | ≤ 0.5
A15G C61G | 0.698
A15G C61A | 0.589
A15G C61U | 0.65
A15G U19A | 1.13
A15G G58C | 0.949
A15G G58A | 0.909
A15G G56C | 0.651
A15G C33A U54A | ≤ 0.5
A15G C31G C66U | 0.601
A15G C30G C66U | ≤ 0.5
A15G C31G U35C A57U | ≤ 0.5
A15G C33G G44A C46G C66U | ≤ 0.5
A15G G39A C49U | 0.679
A15G G48A G58C | 0.759
A15G C34U A42G C49A | ≤ 0.5
A15G C55U G56A | 0.58
A15G G48C A69U | 0.636
A15G G41A A69U | 0.615
A15G G23A | 0.931
A15G G48C C61A | ≤ 0.5
A15G G17A C46U | 0.738

Variant | yeast fitness
A15G U19C A37U | 0.622
A15G G50A A57G | 0.584
A15G G67A A69U | 0.637
A15G C46G C55U | ≤ 0.5
A15G C33U A65U | 0.543
A15G C61G A70C | 0.639
A15G G25C C31U A70U | ≤ 0.5
A15G U26A C60U A70C | 0.52
A15G C31U A45U | 0.668
A15G C46U A69C | 0.835
A15G G39C U54C C55U | ≤ 0.5
A15G C62A | 0.798
A15G C62U | 0.994
A15G C31A U54C | ≤ 0.5
A15G G39A | 0.959
A15G G44C U59A | ≤ 0.5
A15G C61U A65U C66U | ≤ 0.5
A15G G44A G50C A70G | ≤ 0.5
A15G U16C A20C A21U U26C | ≤ 0.5
A15G C49U A69C | 0.875
A15G C46G G52A | 0.576
A15G C49A A69U | 0.579
A15G C33G G39C | ≤ 0.5
